Test results: ChEMBL document CHEMBL1125275, “2-[(arylmethyl) amino]-2-methyl-1,3-propanediol DNA intercalators. An examination of the effects of aromatic ring variation on antitumor activity and DNA binding” (J Med Chem, 1991)

Organism: Mus musculus
Assay: Number of animals survived after 30 days; 4/6
Assay type: functional
Details: not given
For `CC(CO)(CO)NCc1c2c3c(cccc3c3ccccc13)C=C2`, the “No. of animals survived” value was 4.

Organism: Mus musculus
Assay: Percent increase in life span (% ILS) was tested at optimal dose.
Assay type: functional
Details: not given
Procedure, shortened: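 In vivo murine P388 lymphocytic leukemia screen; antitumor effect read as percent increase in life span (% ILS).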
`CC(CO)(CO)NCc1c2ccccc2cc2c1ccc1ccccc12` gave an ILS of 180%.
Compound `CC(CO)(CO)NCc1ccc2c3c1ccc1cccc(c13)C2` has an ILS of 45%.
`CC(CO)(CO)NCc1cccc2c3ccccc3c3ccccc3c12.Cl` was tested, and the ILS was 25%.
`CC(CO)(CO)NCc1ccc2ccc3c4ccccc4ccc3c2c1` gave an ILS of 20%.
`CC(CO)(CO)NCc1cccc2c1ccc1ccccc12.Cl` was tested, and the ILS was 65%.
In the case of `CC(CO)(CO)NCc1ccc2ccc3ccccc3c2c1.Cl`, the ILS is reported as 20%.
With `CC(CO)(CO)NCc1cc2cccc3ccc4cccc1c4c32.Cl` the ILS was 45%.
`CC(CO)(CO)NCc1cccc2cc3ccccc3cc12.Cl` gave an ILS of 125%.
With `CC(CO)(CO)NCc1cc2ccccc2c2ccccc12.Cl` the ILS was 60%.
For `CC(CO)(CO)NCc1c2ccccc2c2ccc3cccc4ccc1c2c43`, the ILS was 100%.
Work on `CC(CO)(CO)NCc1cccc2c1-c1cccc3cccc-2c13.Cl` yielded an ILS of 142%.
`CC(CO)(CO)NCc1c2ccccc2cc2ccccc12.Cl` gave an ILS of 30%.
`CC(CO)(CO)NCc1ccc2c(ccc3ccccc32)c1.Cl` gave an ILS of 33%.
`CC(CO)(CO)NCc1ccc2cccc3c2c1-c1ccccc1-3.Cl` showed an ILS of 100%.
For `CC(CO)(CO)NCc1c2ccccc2cc2cc3ccccc3cc12`, the ILS was 165%.
`CC(CO)(CO)NCc1ccc2c(ccc3cc4ccccc4cc32)c1` gave an ILS of 20%.
`CC(CO)(CO)NCc1ccc2ccc3cccc4ccc1c2c34.Cl` was tested, and the ILS was 120%.
Compound `CC(CO)(CO)NCc1c2c(cc3ccccc13)Cc1ccccc1-2` has an ILS of 210%.
For `CC(CO)(CO)NCc1c2c3c(cccc3c3ccccc13)C=C2`, the ILS was 225%.

Organism: Mus musculus
Assay: Number of animals survived after 60 days; 0/6
Assay type: functional
Details: not given
`CC(CO)(CO)NCc1c2ccccc2cc2c1ccc1ccccc12` was tested, and the “No. of animals survived” value was 0.
`CC(CO)(CO)NCc1c2ccccc2cc2cc3ccccc3cc12` was tested, and the “No. of animals survived” value was 0.
For `CC(CO)(CO)NCc1c2c(cc3ccccc13)Cc1ccccc1-2`, the “No. of animals survived” value was 0.
In the case of `CC(CO)(CO)NCc1c2c3c(cccc3c3ccccc13)C=C2`, the “No. of animals survived” value is reported as 0.

Organism: Mus musculus
Assay: Number of animals survived after 30 days of treatment; 0/6.
Assay type: functional
Details: not given
For `CC(CO)(CO)NCc1ccc2c3c1ccc1cccc(c13)C2`, the “No. of animals survived” value was 0.
For `CC(CO)(CO)NCc1cccc2c3ccccc3c3ccccc3c12.Cl`, the “No. of animals survived” value was 0.
`CC(CO)(CO)NCc1ccc2ccc3c4ccccc4ccc3c2c1` was tested, and the “No. of animals survived” value was 0.
For `CC(CO)(CO)NCc1cccc2c1ccc1ccccc12.Cl`, the “No. of animals survived” value was 0.
For `CC(CO)(CO)NCc1ccc2ccc3ccccc3c2c1.Cl`, the “No. of animals survived” value was 0.
With `CC(CO)(CO)NCc1cc2cccc3ccc4cccc1c4c32.Cl` the “No. of animals survived” value was 0.
For `CC(CO)(CO)NCc1cccc2cc3ccccc3cc12.Cl`, the “No. of animals survived” value was 0.
`CC(CO)(CO)NCc1cc2ccccc2c2ccccc12.Cl` was tested, and the “No. of animals survived” value was 0.
For `CC(CO)(CO)NCc1c2ccccc2c2ccc3cccc4ccc1c2c43`, the “No. of animals survived” value was 0.
With `CC(CO)(CO)NCc1cccc2c1-c1cccc3cccc-2c13.Cl` the “No. of animals survived” value was 0.
With `CC(CO)(CO)NCc1c2ccccc2cc2ccccc12.Cl` the “No. of animals survived” value was 0.
With `CC(CO)(CO)NCc1ccc2c(ccc3ccccc32)c1.Cl` the “No. of animals survived” value was 0.
In the case of `CC(CO)(CO)NCc1ccc2cccc3c2c1-c1ccccc1-3.Cl`, the “No. of animals survived” value is reported as 0.
In the case of `CC(CO)(CO)NCc1ccc2c(ccc3cc4ccccc4cc32)c1`, the “No. of animals survived” value is reported as 0.
`CC(CO)(CO)NCc1ccc2ccc3cccc4ccc1c2c34.Cl` was tested, and the “No. of animals survived” value was 0.

Organism: Mus musculus
Assay: Number of animals survived after 30 days; 2/6
Assay type: functional
Details: not given
For `CC(CO)(CO)NCc1c2ccccc2cc2c1ccc1ccccc12`, the “No. of animals survived” value was 2.
`CC(CO)(CO)NCc1c2ccccc2cc2cc3ccccc3cc12` was tested, and the “No. of animals survived” value was 2.

Each compound was assayed on P388 (assay: The compound tested for the lethal dose in murine lymphocytic leukemia P388.). Details: mouse.
Assay type: ADME
Work on `CC(CO)(CO)NCc1cccc2c1-c1cccc3cccc-2c13.Cl` yielded an LD20 of 123 mg/kg.
Work on `CC(CO)(CO)NCc1ccc2cccc3c2c1-c1ccccc1-3.Cl` yielded an LD20 of 140 mg/kg.

Each compound was assayed on P388 (assay: Antitumor activity in murine lymphocytic leukemia P388 cells). Details: not given.
Assay type: functional, Mus musculus
Procedure, shortened: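 Preliminary in vivo antitumor screen in mice bearing murine lymphocytic leukemia P388. The read-out is percent increase in life span (% ILS). Highest nontoxic doses used in the assay are reported in parentheses.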
`CC(CO)(CO)NCc1c2ccccc2cc2c1ccc1ccccc12` gave an Optimal dose of 180 mg/kg.
In the case of `CC(CO)(CO)NCc1ccc2c3c1ccc1cccc(c13)C2`, the Optimal dose is reported as 270 mg/kg.
`CC(CO)(CO)NCc1cccc2c3ccccc3c3ccccc3c12.Cl` was tested, and the Optimal dose was 155 mg/kg.
For `CC(CO)(CO)NCc1ccc2ccc3c4ccccc4ccc3c2c1`, the Optimal dose was 110 mg/kg.
`CC(CO)(CO)NCc1cccc2c1ccc1ccccc12.Cl` was tested, and the Optimal dose was 230 mg/kg.
With `CC(CO)(CO)NCc1ccc2ccc3ccccc3c2c1.Cl` the Optimal dose was 225 mg/kg.
`CC(CO)(CO)NCc1cc2cccc3ccc4cccc1c4c32.Cl` gave an Optimal dose of 40 mg/kg.
`CC(CO)(CO)NCc1cccc2cc3ccccc3cc12.Cl` showed an Optimal dose of 120 mg/kg.
`CC(CO)(CO)NCc1cc2ccccc2c2ccccc12.Cl` showed an Optimal dose of 150 mg/kg.
`CC(CO)(CO)NCc1c2ccccc2c2ccc3cccc4ccc1c2c43` showed an Optimal dose of 100 mg/kg.
`CC(CO)(CO)NCc1cccc2c1-c1cccc3cccc-2c13.Cl` showed an Optimal dose of 100 mg/kg.
For `CC(CO)(CO)NCc1c2ccccc2cc2ccccc12.Cl`, the Optimal dose was 150 mg/kg.
Compound `CC(CO)(CO)NCc1ccc2c(ccc3ccccc32)c1.Cl` has an Optimal dose of 200 mg/kg.
Work on `CC(CO)(CO)NCc1ccc2cccc3c2c1-c1ccccc1-3.Cl` yielded an Optimal dose of 140 mg/kg.
`CC(CO)(CO)NCc1c2ccccc2cc2cc3ccccc3cc12` gave an Optimal dose of 60 mg/kg.
`CC(CO)(CO)NCc1ccc2c(ccc3cc4ccccc4cc32)c1` showed an Optimal dose of 200 mg/kg.
`CC(CO)(CO)NCc1ccc2ccc3cccc4ccc1c2c34.Cl` gave an Optimal dose of 260 mg/kg.
`CC(CO)(CO)NCc1c2c(cc3ccccc13)Cc1ccccc1-2` gave an Optimal dose of 250 mg/kg.
`CC(CO)(CO)NCc1c2c3c(cccc3c3ccccc13)C=C2` showed an Optimal dose of 110 mg/kg.

These compounds were tested on P388 (assay: Lethal dose in murine lymphocytic leukemia P388 cells). Details: not given.
Assay type: functional, Mus musculus
In the case of `CC(CO)(CO)NCc1c2ccccc2cc2c1ccc1ccccc12`, the LD20 is reported as 220 mg/kg.
`CC(CO)(CO)NCc1ccc2c3c1ccc1cccc(c13)C2` gave an LD20 of 300 mg/kg.
In the case of `CC(CO)(CO)NCc1cccc2c3ccccc3c3ccccc3c12.Cl`, the LD20 is reported as 165 mg/kg.
In the case of `CC(CO)(CO)NCc1ccc2ccc3c4ccccc4ccc3c2c1`, the LD20 is reported as 110 mg/kg.
With `CC(CO)(CO)NCc1cccc2c1ccc1ccccc12.Cl` the LD20 was 225 mg/kg.
Compound `CC(CO)(CO)NCc1ccc2ccc3ccccc3c2c1.Cl` has an LD20 of 250 mg/kg.
`CC(CO)(CO)NCc1cc2cccc3ccc4cccc1c4c32.Cl` showed an LD20 of 40 mg/kg.
`CC(CO)(CO)NCc1cccc2cc3ccccc3cc12.Cl` showed an LD20 of 110 mg/kg.
`CC(CO)(CO)NCc1cc2ccccc2c2ccccc12.Cl` showed an LD20 of 125 mg/kg.
With `CC(CO)(CO)NCc1c2ccccc2c2ccc3cccc4ccc1c2c43` the LD20 was 123 mg/kg.
`CC(CO)(CO)NCc1c2ccccc2cc2ccccc12.Cl` gave an LD20 of 150 mg/kg.
With `CC(CO)(CO)NCc1ccc2c(ccc3ccccc32)c1.Cl` the LD20 was 175 mg/kg.
Work on `CC(CO)(CO)NCc1c2ccccc2cc2cc3ccccc3cc12` yielded an LD20 of 60 mg/kg.
`CC(CO)(CO)NCc1ccc2c(ccc3cc4ccccc4cc32)c1` showed an LD20 of 200 mg/kg.
With `CC(CO)(CO)NCc1ccc2ccc3cccc4ccc1c2c34.Cl` the LD20 was 275 mg/kg.
Work on `CC(CO)(CO)NCc1c2c3c(cccc3c3ccccc13)C=C2` yielded an LD20 of 125 mg/kg.

Organism: Mus musculus
Assay: Number of animals survived after 30 days; 3/6
Assay type: functional
Details: not given
`CC(CO)(CO)NCc1c2c(cc3ccccc13)Cc1ccccc1-2` was tested, and the “No. of animals survived” value was 3.

The compounds below were run on P388 (assay: The compound tested for the highest non-toxic dose in murine lymphocytic leukemia P388.). Details: not given.
Assay type: functional, Mus musculus
Procedure, shortened: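 In vivo murine P388 lymphocytic leukemia screen; the value reported is the highest nontoxic dose used in the assay.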
For `CC(CO)(CO)NCc1c2c(cc3ccccc13)Cc1ccccc1-2`, the Highest non-toxic dose was 250 mg/kg.
